Results published in ChEMBL document CHEMBL1129633, “Synthesis and pharmacological testing of dequalinium analogues as blockers of the apamin-sensitive Ca(2+)-activated K+ channel: variation of the length of the alkylene chain” (J Med Chem, 1996).

Assays:
[1] = organism: Rattus norvegicus; assay: The equieffective molar ratio of the concentrations of the test compound and dequalinium that cause 50% inhibition of the after hyper polarization (AHP); format: functional
Procedure, shortened: (§1)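 Cultured neurons (3-10 days in culture); action potentials evoked every 5 s by depolarizing current pulses; drugs applied at known concentration in continuously flowing bath. AHP amplitude measured with and without compound for percent inhibition. Dequalinium tested on every cell; EMR = ratio of concentrations of compound and dequalinium giving 50% AHP inhibition in the same experiment. IC50 and EMR from simultaneous nonlinear least-squares Hill fits; each concentration tested on at least three neurons.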

[2] = organism: Rattus norvegicus; assay: The equieffective molar ratio of the concentrations of the test compound and after hyperpolarization (AHP); format: functional
[3] = organism: Rattus norvegicus; assay: Compound was tested for its ability to inhibit the after hyperpolarization which follows the action potential in rat sympathetic neurons.; format: functional, organism-based; conditions: Sympathetic neuron; procedure, shortened: as §1

Row | SMILES | EMR [1] | EMR [2] | IC50 [3] [nM]
1 | Nc1cc[n+](CCCCCCCCCC[n+]2ccc(N)c3ccccc32)c2ccccc12 | 1.3 |  | 
2 | Cc1cc(N)c2ccccc2[n+]1CCCCCCCCCC[n+]1c(C)cc(N)c2ccccc21.[Cl-].[Cl-] [DEQUALINIUM CHLORIDE] |  | 1 | 900
3 | Nc1cc[n+](CCCCCC[n+]2ccc(N)c3ccccc32)c2ccccc12 | 1.8 |  | 2000
4 | Nc1cc[n+](CCCCCCCCCCCC[n+]2ccc(N)c3ccccc32)c2ccccc12 | 1.8 |  | 1700
5 | Nc1cc[n+](CCCCCCCC[n+]2ccc(N)c3ccccc32)c2ccccc12 | 2.1 |  | 2000
6 | Nc1cc[n+](CCC[n+]2ccc(N)c3ccccc32)c2ccccc12 |  | 8.3 | 4500
7 | Nc1cc[n+](CCCCC[n+]2ccc(N)c3ccccc32)c2ccccc12 | 1 |  | 1000
8 | Nc1cc[n+](CCCC[n+]2ccc(N)c3ccccc32)c2ccccc12 | 3.2 |  | 1800
